OXTR potentiator: potentiators of human oxytocin receptor; P30559; CHO-OTR cells, Fluo-8 calcium fluorescence, potentiator mode; 0% = oxytocin EC15, 100% = EC100; activation, % at 3 µM; hit rate 0.061% among 320,000; AID 2445;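 active means activation above that plate's cutoff, the mean activation of tested compounds plus 3 SD, cut at about 6.6% in these data, passing the limit was not always enough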;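 further: 100% uses oxytocin at 75 nM as the full agonist control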
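Replication – single well per compound, singlicate · Assay system – CHO cell line stably expressing human OTR · Timing – 6 min pre-incubation, 100 s read · Measure – normalized max/min fluorescence ratio, % activation · Doses – 3.0 µM, one dose · Detection – Fluo-8 calcium dye fluorescence · Probe or stimulus – oxytocin near EC15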
OX1R antag-1: antagonists of human orexin 1 receptor (OX1R). O43613. OX1R-expressing cells, FRET antagonist read-out. inhibition, % at 6.6 µM. hit rate 1.8% among 330,000. AID 485270; in the data active means inhibition mostly above about 38%, no sharp cut-off; inactive means mostly below about 40%;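 further: 0% = agonist challenge alone and 100% = reference antagonist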
OX1R antag-2: antagonists of human orexin 1 receptor. CHO/OX1R cells, Fluo-8 calcium fluorescence, orexin A. inhibition, % at 5 µM. hit rate 0.43% among 330,000;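 active means inhibition above its plate's threshold, mean inhibition of all tested compounds on the plate plus 3 SD, cut at about 37% in these data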;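 further: 0% = orexin A challenge wells and 100% = SB-334867-A antagonist wells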
V1R ag counter: counter-screen for oxytocin receptor agonists: human V1a receptor agonists. activation, % at 3 µM. hit rate 0.25% among 320,000. P37288. CHO-V1R cells, Fluo-8 calcium fluorescence, agonist mode; 0% DMSO, 100% 3 nM vasopressin;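 active means activation above the mean activation of all tested compounds plus 3 SD, per screening run, cut at about 20% in these data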;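 further: signal is peak over basal fluorescence ratio across a 100 second FLIPR read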
Target sequence (P37288 whole entry, looked up): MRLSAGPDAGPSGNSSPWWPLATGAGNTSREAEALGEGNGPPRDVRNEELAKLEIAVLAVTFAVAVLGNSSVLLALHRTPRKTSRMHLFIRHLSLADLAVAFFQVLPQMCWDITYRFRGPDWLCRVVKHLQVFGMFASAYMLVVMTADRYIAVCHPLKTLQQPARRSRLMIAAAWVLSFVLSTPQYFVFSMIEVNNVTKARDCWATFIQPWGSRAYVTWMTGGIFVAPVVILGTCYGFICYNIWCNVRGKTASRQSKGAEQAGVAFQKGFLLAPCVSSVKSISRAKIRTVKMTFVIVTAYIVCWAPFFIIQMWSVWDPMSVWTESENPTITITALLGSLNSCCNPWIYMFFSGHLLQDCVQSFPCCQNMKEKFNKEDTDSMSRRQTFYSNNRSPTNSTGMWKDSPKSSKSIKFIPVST
CHO parental Ca: counter-screen for OX1R antagonists: effect in parental CHO cells | hit rate 0.63% among 330,000 | parental CHO-K1, ATP-induced calcium, Fluo-8 fluorescence | inhibition, % at 5.6 µM;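 active means inhibition above that plate's mean sample inhibition plus 3 SD, cut at about 26% in these data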;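 further: 0% = ATP-challenged DMSO wells and 100% = DMSO wells without ATP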
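Test system: untransfected parental CHO cell line; also added: ATP stimulus; dosing: 5.6 µM, single dose; signal: calcium-sensitive Fluo-8 fluorescence; measure: percent inhibition of ATP-evoked calcium rise, normalized to controls; benchmarks: low control ATP plus DMSO, high control DMSO only; replication: one well per compound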
OXTR agonist: human OXTR agonism | P30559 | CHO-OTR cells, Fluo-8 calcium fluorescence; normalized: DMSO 0%, oxytocin 100% | activation, % at 3 µM | hit rate 0.32% among 320,000 | AID 2435;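 active means activation above the mean of all tested compounds plus 3 SD, cutoff set per screening run, cut at about 20% in these data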;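 further: peak over basal fluorescence ratio from a 100 s FLIPR kinetic read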
The depositor's hits bear a star; / = no result given. Only some compounds are listed: those with a hit (about 2.6% of all), similar ones and a draw of the others.

SMILES	OXTR potentiator	OX1R antag-1	OX1R antag-2	V1R ag counter	CHO parental Ca	OXTR agonist
Cc1c(C(=O)NNC(=O)c2ccccc2O)oc2ccc(Br)cc12	-5	8	-3	1	64*	1
Cc1c(NC(=O)c2ccc(N(C)S(C)(=O)=O)cc2)c(=O)n(-c2ccccc2)n1C	-8	13	8	1	-4	0
CN(C)c1nc(N)nc(CSc2nnnn2C)n1	-2	17	0	1	-4	1
O=C(N/N=C/c1ccc([N+](=O)[O-])o1)C1CCCC1	-9	91*	-16	0	8	0
Cc1ccccc1NC1=C(Cl)C(=O)OC1OC(=O)c1ccccc1C (stereo not given)	-10	25	3	1	61*	-2
O=C(CCN1C(=O)c2ccccc2C1=O)N1CCOCC1	-3	28	-4	0	-6	-1
Cc1ccc(-c2nc(NC(=O)c3nn(C)cc3[N+](=O)[O-])sc2C)cc1	-5	13	4	1	3	0
O=C(O)CC(CC(=O)Nc1ccc(-n2ccc(C(F)(F)F)n2)cc1)c1ccccc1 (stereo not given)	-6	12	-17	-2	0	0
CC(C)OC(=O)c1c2c(n3ccccc13)C(=O)c1ccccc1C2=O	-17	8	23	31*	16	25*
O=C(C1CCN(S(=O)(=O)c2cccc3nsnc23)CC1)N1CCc2ccccc21	-3	25	-14	1	-17	2
CCCn1c(SCC(=O)Nc2ccccc2-c2ccccc2)nnc1-c1ccoc1C	-9	59*	-12	0	-9	-2
COc1ccc(S(=O)(=O)Nc2ccc3c(c2)C(=O)N([C@H](C)CO)C[C@H](C)[C@@H](CN(C)S(=O)(=O)c2cccs2)O3)cc1	3	5	-13	1	-15	0
COc1ccccc1Nc1nc(N)nc(CSC(=S)N2CCCCC2)n1	-3	33	-25	-1	-23	-2
CCNC(=S)N=Nc1c(O)[nH]c2ccc([N+](=O)[O-])cc12	-4	46*	-1	1	18	-2
COc1ccc(N2CCn3c2nc2c3c(=O)n(CCCc3ccccc3)c(=O)n2C)c(OC)c1	-8	12	3	4	55*	2
CCOC(=O)c1nc(Nc2ccc(N3CCOCC3)cc2)c2ccccc2n1	-3	17	-23	-1	-13	-1
Cn1c(SCc2ccccc2C#N)nnc1-c1ccncc1	-5	-2	-6	0	-3	0
CCCc1cc(=O)[nH]c(SCC(=O)Nc2ccc(OC)c(S(=O)(=O)N3CCCCC3)c2)n1	-2	-2	-24	1	-9	1
COc1ccc(CC2=CC(=O)c3ccccc3C2=O)cc1	2	39*	-4	-1	4	0
CCOC(=O)c1sc(NC(C)=O)cc1C	-2	12	-7	1	0	-1
COc1cc(/C=C/C(=O)/C=C(O)/C=C/c2ccc(O)c(OC)c2)ccc1O	-10	2	41	41*	31	33*
CCOC(=O)c1ccccc1OC(=O)CS(=O)c1ccccc1[N+](=O)[O-] (stereo not given)	-21	68	-22	-1	-7	0
CC(NC(=O)COc1ncnc2cc([N+](=O)[O-])ccc12)c1ccccc1 (stereo not given)	-6	64*	-14	1	-5	2
Cc1ccccc1S(=O)(=O)N1[C@@H](c2ccccc2)C(C(=O)O)=CC[C@H]1c1ccc(Cl)cc1	-19	76*	7	0	-20	-2
Cc1ccc(S(=O)(=O)N2[C@@H](c3ccccc3F)C(C(=O)O)=CC[C@H]2c2ccc3c(c2)OCO3)cc1	-19	47*	-4	1	-7	1
SMILES	OXTR potentiator	OX1R antag-1	OX1R antag-2	V1R ag counter	CHO parental Ca	OXTR agonist
CC(C)=CCC12Oc3cc(O)ccc3C1(O)Oc1cc3c(c(O)c1C2=O)C=CC(C)(C)O3 (stereo not given)	-5	10	-13	1	44*	0
CCN1CCN(S(=O)(=O)c2ccc(Oc3ccccc3OC)cc2)CC1	-23	19	-20	7	7	3
CCOc1ccc(CCNC(=O)c2cccc(S(=O)(=O)N3CCCCC3)c2)cc1OCC	-6	23	-34	2	-35	-2
Cc1cc2oc(=O)cc(CN3CCCCC3C)c2cc1C (stereo not given)	-7	8	-45	-1	-13	-2
COc1ccc(CNC(=O)Nc2ccc(C)cc2)cc1	-15	11	22	-1	37*	-1
Nc1ccc(Sc2cc(Cl)nc(N)n2)cc1	-4	14	-6	-1	11	-1
COC1=C(Nc2ccc(C)cc2)C(=O)c2ccccc2C1=O	3	22	-13	2	-1	-2
C/C(=N\Nc1cccc([N+](=O)[O-])c1)c1cc(F)ccc1O	-18	68*	27	-1	-9	-2
O=C(Nc1ncccn1)c1ccc([N+](=O)[O-])o1	-4	41*	1	0	-14	0
CCOC(=O)c1ccc(Nc2sc(C(=O)c3cccc([N+](=O)[O-])c3)c(N)c2C#N)cc1	-15	6	-18	0	-5	0
COc1ccc(C(=O)Oc2ccc3ccc(=O)oc3c2)cc1	7	9	1	1	-1	2
CCc1cc(Cn2nc(-c3ccccc3)cc2C(=O)NCc2cccs2)on1	-16	50	42	3	50*	2
Cc1ccc(-c2nc3c(c(SCC(=O)N4CCOCC4)n2)Cc2c(CO)cnc(C)c2O3)cc1	-11	38*	-22	-1	-25	-1
COc1ccc(-c2cc(C(=O)OC(C)C(=O)Nc3c(C)n(C)n(-c4ccccc4)c3=O)c3ccccc3n2)cc1 (stereo not given)	-6	62*	-1	1	-21	2
O=C(CSCc1ccc(Br)cc1)Nc1ccccc1C(=O)N1CCOCC1	-6	11	-7	1	-16	2
O=C(CC(c1ccccc1)(c1ccccc1)c1ccccc1)N[C@@H](Cc1ccc(O)cc1)C(=O)O	-5	50*	-2	1	-16	0
Cc1cccc(C(C(=O)NC2CCCC2)N(C(=O)c2csnn2)C2CCCC2)c1 (stereo not given)	-5	10	-26	0	-7	-1
CCOC(=O)c1cc2c(=O)n3ccccc3nc2n(C(C)C)c1=NC(=O)c1ccco1	-1	29	-24	-1	-8	-1
Cc1ccc(S(=O)(=O)N(C)C)cc1NC(=O)C1CCCCN1S(=O)(=O)c1ccccc1 (stereo not given)	2	10	-27	0	-32	-1
CCCCCCCCCCCCCCCC[n+]1cccc2ccccc21	-5	30	63*	1	89*	-1
CN1CCc2ccc(NC(=O)c3ccc(C(F)(F)F)cc3)cc2C1	-7	17	-11	2	-10	1
